Data as given in ChEMBL document CHEMBL4406834, “Phenylthiazoles with nitrogenous side chain: An approach to overcome molecular obesity” (Eur J Med Chem, 2019).
≈ marks a conversion by molar mass, not a printed value. Calls of active or inactive are those of the source. The rule behind the calls is not given here.

Columns and labels:
Acinetobacter baumannii [1] = experiment: Bactericidal activity against Acinetobacter baumannii ATCC 19606; assay type: functional; conditions: ATCC 19606 = CIP 70.34 = JCM 6841
Listeria monocytogenes [2] = experiment: Antibacterial activity against Listeria monocytogenes ATCC 19111 after 18 to 20 hrs by CLSI-based broth microdilution assay; assay type: functional
Escherichia coli [3] = experiment: Antibacterial activity against Escherichia coli BW25113; assay type: functional
Staphylococcus aureus [4] = experiment: Bactericidal activity against methicilline-resistant Staphylococcus aureus NRS386 USA700 incubated for 18 to 20 hrs followed by replating on tryptic soy agar plate and further incubated for 18 to 24 hrs by CLSI-based broth microdilution assay; assay type: functional
Summary of the method: (§1)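 MBC: after the broth microdilution MIC (CAMHB, ~5 × 10^5 CFU/mL, 37 °C, 18-20 h), 4 µL from wells without growth plated onto tryptic soy agar. Plates incubated 37 °C for 18-20 h. MBC is the lowest concentration giving 99.9% reduction in growth.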

Enterococcus faecium [5] = experiment: Antibacterial activity against vancomycin-resistant Enterococcus faecium ATCC 700221 after 18 to 20 hrs by CLSI-based broth microdilution assay; assay type: functional
Summary of the method: (§2)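 Broth microdilution per CLSI. Strains grown aerobically overnight on tryptone soy agar at 37 °C, adjusted to 0.5 McFarland, then diluted in cation-adjusted Mueller-Hinton broth to about 5 × 10^5 CFU/mL. Compounds (10 mg/mL DMSO stocks) serially diluted. Incubated aerobically at 37 °C for 18-20 h. MIC is the lowest concentration with no visible growth.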

Pseudomonas aeruginosa [6] = experiment: Antibacterial activity against Pseudomonas aeruginosa ATCC 15442; assay type: functional
Staphylococcus aureus [7] = experiment: Antibacterial activity against methicilline-resistant Staphylococcus aureus NRS-119 after 18 to 20 hrs by CLSI-based broth microdilution assay; assay type: functional; summary of the method: as §2
Escherichia coli [8] = experiment: Bactericidal activity against Escherichia coli ATCC 25922; assay type: functional
Klebsiella pneumoniae [9] = experiment: Bactericidal activity against Klebsiella pneumoniae BAA-1706; assay type: functional
Streptococcus pneumoniae [10] = experiment: Antibacterial activity against cephalosporin-resistant Streptococcus pneumoniae ATCC 51916 after 18 to 20 hrs by CLSI-based broth microdilution assay; assay type: functional; summary of the method: as §2
Staphylococcus aureus [11] = experiment: Antibiofilm activity against methicillin resistant Staphylococcus aureus NRS384 USA300 assessed as disruption of preformed biofilm at 4 x MIC incubated for 24 hrs by crystal violet staining based spectrophotometric analysis relative to control; assay type: functional
Summary of the method: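 MRSA USA300 overnight culture diluted 1:100 in tryptic soy broth + 1% glucose. Biofilm formed for 24 h at 37 °C. Planktonic cells removed, then compounds added at 256 to 2 µg/mL in TSB for 24 h at 37 °C. Wells washed with PBS, stained with 0.1% crystal violet for 30 min, destained with ethanol, read at OD595. Percent eradication relative to DMSO; unpaired t test.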

Staphylococcus aureus [12] = experiment: Bactericidal activity against methicilline-sensitive Staphylococcus aureus ATCC 6538 incubated for 18 to 20 hrs followed by replating on tryptic soy agar plate and further incubated for 18 to 24 hrs by CLSI-based broth microdilution assay; assay type: functional; summary of the method: as §1
[13] = Safety index, ratio of non-toxic concentration for human Caco2 cells to MIC for methicillin-resistant Staphylococcus aureus NRS384 USA300; assay type: toxicity
Summary of the method: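 Caco-2 cells exposed to compound in triplicate at 32, 64 and 128 µg/mL for 2 h, then MTS reagent for 4 h, absorbance at OD490. Viability expressed as percent of DMSO control. Highest non-toxic concentration divided by the broth microdilution MIC against MRSA USA300.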

Listeria monocytogenes [14] = experiment: Bactericidal activity against Listeria monocytogenes ATCC 19111 incubated for 18 to 20 hrs followed by replating on tryptic soy agar plate and further incubated for 18 to 24 hrs by CLSI-based broth microdilution assay; assay type: functional
Klebsiella pneumoniae [15] = experiment: Antibacterial activity against Klebsiella pneumoniae BAA-1706; assay type: functional
Streptococcus pneumoniae [16] = experiment: Antibacterial activity against methicillin-resistant Streptococcus pneumoniae ATCC 700677 after 18 to 20 hrs by CLSI-based broth microdilution assay; assay type: functional; summary of the method: as §2
Staphylococcus aureus [17] = experiment: Bactericidal activity against vancomycin-resistant Staphylococcus aureus 12 incubated for 18 to 20 hrs followed by replating on tryptic soy agar plate and further incubated for 18 to 24 hrs by CLSI-based broth microdilution assay; assay type: functional; summary of the method: as §1
Pseudomonas aeruginosa [18] = experiment: Antibacterial activity against Pseudomonas aeruginosa ATCC 27853; assay type: functional
Staphylococcus aureus [19] = experiment: Antibacterial activity against methicilline-resistant Staphylococcus aureus NRS123 USA400 after 18 to 20 hrs by CLSI-based broth microdilution assay; assay type: functional; summary of the method: as §2
Staphylococcus aureus [20] = experiment: Antibacterial activity against vancomycin-resistant Staphylococcus aureus 10 after 18 to 20 hrs by CLSI-based broth microdilution assay; assay type: functional; summary of the method: as §2
Escherichia coli [21] = experiment: Bactericidal activity against TolC-deficient Escherichia coli JW55031; assay type: functional
[22] = Aqueous solubility of the compound in phosphate buffered saline assessed as concentration that produces no precipitate measured as OD at 540 nm; assay type: physicochemical
Staphylococcus aureus [23] = experiment: Bactericidal activity against vancomycin-resistant Staphylococcus aureus 10 incubated for 18 to 20 hrs followed by replating on tryptic soy agar plate and further incubated for 18 to 24 hrs by CLSI-based broth microdilution assay; assay type: functional; summary of the method: as §1
Staphylococcus aureus [24] = experiment: Bactericidal activity against methicilline-sensitive Staphylococcus aureus NRS-107 incubated for 18 to 20 hrs followed by replating on tryptic soy agar plate and further incubated for 18 to 24 hrs by CLSI-based broth microdilution assay; assay type: functional; summary of the method: as §1
[25] = test system: Staphylococcus epidermidis; experiment: Antibacterial activity against methicillin-resistant Staphylococcus epidermidis NRS101 after 18 to 20 hrs by CLSI-based broth microdilution assay; assay type: functional; summary of the method: as §2
Enterococcus faecium [26] = experiment: Bactericidal activity against vancomycin-resistant Enterococcus faecium ATCC 700221 incubated for 18 to 20 hrs followed by replating on tryptic soy agar plate and further incubated for 18 to 24 hrs by CLSI-based broth microdilution assay; assay type: functional; summary of the method: as §1
Staphylococcus aureus [27] = experiment: Antibacterial activity against methicilline-resistant Staphylococcus aureus NRS385 USA500 after 18 to 20 hrs by CLSI-based broth microdilution assay; assay type: functional; summary of the method: as §2
Staphylococcus aureus [28] = experiment: Antibacterial activity against methicillin-resistant Staphylococcus aureus NRS384 USA300 after 18 to 20 hrs by broth microdilution assay; assay type: functional; summary of the method: as §2
Staphylococcus aureus [29] = experiment: Bactericidal activity against methicillin-resistant Staphylococcus aureus USA400 assessed as reduction in bacterial burden at 5 times MIC after 4 hrs by time kill assay; assay type: functional, organism-based
Streptococcus pneumoniae [30] = experiment: Bactericidal activity against methicillin-resistant Streptococcus pneumoniae ATCC 700677 incubated for 18 to 20 hrs followed by replating on tryptic soy agar plate and further incubated for 18 to 24 hrs by CLSI-based broth microdilution assay; assay type: functional; summary of the method: as §1
Staphylococcus aureus [31] = experiment: Antibacterial activity against Staphylococcus aureus ATCC BAA42 after 18 to 20 hrs by CLSI-based broth microdilution assay; assay type: functional; summary of the method: as §2
Escherichia coli [32] = experiment: Bactericidal activity against Escherichia coli BW25113; assay type: functional
Staphylococcus aureus [33] = experiment: Antibacterial activity against methicilline-resistant Staphylococcus aureus NRS384 USA300 after 18 to 20 hrs by CLSI-based broth microdilution assay; assay type: functional; summary of the method: as §2
Staphylococcus aureus [34] = experiment: Bactericidal activity against methicilline-resistant Staphylococcus aureus NRS384 USA300 incubated for 18 to 20 hrs followed by replating on tryptic soy agar plate and further incubated for 18 to 24 hrs by CLSI-based broth microdilution assay; assay type: functional; summary of the method: as §1
Pseudomonas aeruginosa [35] = experiment: Bactericidal activity against Pseudomonas aeruginosa ATCC 15442; assay type: functional
Acinetobacter baumannii [36] = experiment: Antibacterial activity against Acinetobacter baumannii ATCC 19606; assay type: functional; conditions: ATCC 19606 = CIP 70.34 = JCM 6841
Escherichia coli [37] = experiment: Antibacterial activity against Escherichia coli ATCC 25922; assay type: functional

| Structure (SMILES) | MBC (Acinetobacter baumannii [1]) [µg/mL] | MIC (Listeria monocytogenes [2]) [µg/mL] | MIC (Escherichia coli [3]) [µg/mL] | MBC (Staphylococcus aureus [4]) [µg/mL] | MIC (Enterococcus faecium [5]) [µg/mL] | MIC (Pseudomonas aeruginosa [6]) [µg/mL] | MIC (Staphylococcus aureus [7]) [µg/mL] | MBC (Escherichia coli [8]) [µg/mL] | MBC (Klebsiella pneumoniae [9]) [µg/mL] | MIC (Streptococcus pneumoniae [10]) [µg/mL] | inhibition (INH) (Staphylococcus aureus [11]) [%] | MBC (Staphylococcus aureus [12]) [µg/mL] | selectivity ratio [13] | MBC (Listeria monocytogenes [14]) [µg/mL] | MIC (Klebsiella pneumoniae [15]) [µg/mL] | MIC (Streptococcus pneumoniae [16]) [µg/mL] | MBC (Staphylococcus aureus [17]) [µg/mL] | MIC (Pseudomonas aeruginosa [18]) [µg/mL] | MIC (Staphylococcus aureus [19]) [µg/mL] | MIC (Staphylococcus aureus [20]) [µg/mL] | also measured |
| --- | --- | --- | --- | --- | --- | --- | --- | --- | --- | --- | --- | --- | --- | --- | --- | --- | --- | --- | --- | --- | --- |
| C/C(=N\NC(=N)N)c1sc(-c2ccc(N3CCCCC3)cc2)nc1C | 64 (≈ 180 µM) | 8 (≈ 22.4 µM) | 32 (≈ 89.8 µM) | 16 (≈ 44.9 µM) | 8 (≈ 22.4 µM) | > 64 | 4 (≈ 11.2 µM) | 64 (≈ 180 µM) | 64 (≈ 180 µM) | 8 (≈ 22.4 µM) | 72 | 8 (≈ 22.4 µM) | 16 | 16 (≈ 44.9 µM) | 64 (≈ 180 µM) | 8 (≈ 22.4 µM) | 16 (≈ 44.9 µM) | > 64 | 8 (≈ 22.4 µM) | 4 (≈ 11.2 µM) | MBC (Escherichia coli [21]): 32 µg/mL (≈ 89.8 µM); solubility kinetic [22]: 480 µM (≈ 171 µg/mL); MBC (Staphylococcus aureus [23]): 16 µg/mL (≈ 44.9 µM); MBC (Staphylococcus aureus [24]): 8 µg/mL (≈ 22.4 µM); MIC [25]: 8 µg/mL (≈ 22.4 µM); MBC (Enterococcus faecium [26]): 32 µg/mL (≈ 89.8 µM); MIC (Staphylococcus aureus [27]): 8 µg/mL (≈ 22.4 µM); MIC (Staphylococcus aureus [28]): 4 µg/mL (≈ 11.2 µM); inhibition (Staphylococcus aureus [29]): Active; MBC (Streptococcus pneumoniae [30]): 16 µg/mL (≈ 44.9 µM); MIC (Staphylococcus aureus [31]): 4 µg/mL (≈ 11.2 µM); MBC (Escherichia coli [32]): 64 µg/mL (≈ 180 µM); MIC (Staphylococcus aureus [33]): 4 µg/mL (≈ 11.2 µM); MBC (Staphylococcus aureus [34]): 16 µg/mL (≈ 44.9 µM); MBC (Pseudomonas aeruginosa [35]): > 64 µg/mL; MIC (Acinetobacter baumannii [36]): 32 µg/mL (≈ 89.8 µM); MIC (Escherichia coli [37]): 64 µg/mL (≈ 180 µM) |
| C/C(=N\NC(=N)N)c1sc(-c2ccc(N3CCCC(C)C3)cc2)nc1C (centres undefined) | 32 (≈ 86.4 µM) | 2 (≈ 5.4 µM) | 32 (≈ 86.4 µM) | 8 (≈ 21.6 µM) | 4 (≈ 10.8 µM) | > 64 | 8 (≈ 21.6 µM) | 32 (≈ 86.4 µM) | 32 (≈ 86.4 µM) | 8 (≈ 21.6 µM) | 50 | 16 (≈ 43.2 µM) | 8 | 8 (≈ 21.6 µM) | 16 (≈ 43.2 µM) | 8 (≈ 21.6 µM) | 8 (≈ 21.6 µM) | > 64 | 8 (≈ 21.6 µM) | 8 (≈ 21.6 µM) | MBC (Escherichia coli [21]): 16 µg/mL (≈ 43.2 µM); solubility kinetic [22]: 435 µM (≈ 161 µg/mL); MBC (Staphylococcus aureus [23]): 16 µg/mL (≈ 43.2 µM); MBC (Staphylococcus aureus [24]): 16 µg/mL (≈ 43.2 µM); MIC [25]: 4 µg/mL (≈ 10.8 µM); MBC (Enterococcus faecium [26]): 32 µg/mL (≈ 86.4 µM); MIC (Staphylococcus aureus [27]): 8 µg/mL (≈ 21.6 µM); MIC (Staphylococcus aureus [28]): 4 µg/mL (≈ 10.8 µM); inhibition (Staphylococcus aureus [29]): Active; MBC (Streptococcus pneumoniae [30]): 32 µg/mL (≈ 86.4 µM); MIC (Staphylococcus aureus [31]): 8 µg/mL (≈ 21.6 µM); MBC (Escherichia coli [32]): 32 µg/mL (≈ 86.4 µM); MIC (Staphylococcus aureus [33]): 4 µg/mL (≈ 10.8 µM); MBC (Staphylococcus aureus [34]): 16 µg/mL (≈ 43.2 µM); MBC (Pseudomonas aeruginosa [35]): > 64 µg/mL; MIC (Acinetobacter baumannii [36]): 32 µg/mL (≈ 86.4 µM); MIC (Escherichia coli [37]): 16 µg/mL (≈ 43.2 µM) |
